Series [1] is described as follows: Selectivity index, ratio of CC50 for human mock-infected MT4 cells to EC50 for HIV1 3B harboring reverse transcriptase K103N mutant infected in human MT4 cells. The format is toxicity, cell-based. The following applies: MT4 cells (mock-infected for CC50, HIV-1 infected for EC50). The method in brief: (§1)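 Selectivity index is CC50/EC50. CC50 is the concentration that reduces OD540 of mock-infected MT-4 cells by 50% in the 5-day MTT assay. EC50 is the 50% protection from virus-induced cytopathicity, measured in parallel on infected wells.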

Series [2] in a line: Cytotoxicity against human mock-infected MT4 cells assessed as reduction in cell viability after 5 days by MTT assay. The format is toxicity, cell-based. The method in brief: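 Mock-infected MT-4 cells (6 × 10^5 cells/mL at seeding) with serial 5-fold compound dilutions in triplicate wells. Viability read by MTT after 5 days, absorbance at 540 and 690 nm, median OD of three wells. CC50 is the concentration reducing OD540 of mock-infected cells by 50%.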
On the technique in general: Formazan colour is commonly taken as a measure of viable cells.

In series [3] the test system is Human immunodeficiency virus 1. Description: Potency index, ratio of ETV EC50 to compound EC50 for HIV1 3B harboring reverse transcriptase YI88L mutant infected in human MT4 cells. The format is functional.
Series [4] concerns Human immunodeficiency virus 1. Nature of the series: Antiviral activity against HIV1 3B harboring reverse transcriptase Y188L mutant infected in human MT4 cells assessed as protection against virus induced cytotoxicity after 5 days by MTT assay. The following applies: Human immunodeficiency virus 1, 3B, MT4, 120 h. The format is functional, cell-based. The method in brief:
(§2)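 MTT cytopathicity assay in MT-4 cells (6 × 10^5 cells/mL). Compounds serially diluted 5-fold in triplicate wells, run in parallel on infected and mock-infected cells. Virus added at 100−300 CCID50 per well. Viability read spectrophotometrically at 540 and 690 nm after 5 days, using the median OD of three wells. EC50 is the concentration giving 50% protection from viral cytopathogenicity.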

Series [5] deals with Human immunodeficiency virus 1. Nature of the series: Potency index, ratio of ETV EC50 to compound EC50 for HIV1 3B harboring reverse transcriptase E138K mutant infected in human MT4 cells. The format is functional.
In series [6] the test system is Human immunodeficiency virus 1. Nature of the series: Antiviral activity against HIV1 3B harboring reverse transcriptase E138K mutant infected in human MT4 cells assessed as protection against virus induced cytotoxicity after 5 days by MTT assay. The format is functional, cell-based. The following applies: Human immunodeficiency virus 1, 3B, MT4, 120 h. A digest of the protocol: as §2

In series [7] the test system is Human immunodeficiency virus 1. Nature of the series: Antiviral activity against HIV1 3B harboring reverse transcriptase Y181C mutant infected in human MT4 cells assessed as protection against virus induced cytotoxicity after 5 days by MTT assay. The format is functional, cell-based. The note with it: Human immunodeficiency virus 1, 3B, MT4, 120 h. The method in brief: (§3)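 MTT cytopathicity assay in MT-4 cells (6 × 10^5 cells/mL). Compounds serially diluted 5-fold in triplicate wells, run in parallel on infected and mock-infected cells. Virus added at 100−300 CCID50 per well. Viability read spectrophotometrically at 540 and 690 nm after 5 days, using the median OD of three wells.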

Series [8] can be described thus: Selectivity index, ratio of CC50 for human mock-infected MT4 cells to EC50 for HIV1 3B harboring reverse transcriptase F227L/V106A double mutant infected in human MT4 cells. The format is toxicity, cell-based. The following applies: MT4 cells (mock-infected for CC50, HIV-1 infected for EC50). The method in brief: as §1
Series [9] concerns Human immunodeficiency virus 1. Description: Antiviral activity against HIV1 3B harboring reverse transcriptase F227L/V106A double mutant infected in human MT4 cells assessed as protection against virus induced cytotoxicity after 5 days by MTT assay. The format is functional, cell-based. The note with it: Human immunodeficiency virus 1, 3B, MT4, 120 h. A digest of the protocol:
as §2

Series [10] deals with Human immunodeficiency virus 1. Description: Potency index, ratio of ETV EC50 to compound EC50 for HIV1 3B harboring reverse transcriptase Y181C mutant infected in human MT4 cells. The format is functional.
Series [11] in a line: Selectivity index, ratio of CC50 for human mock-infected MT4 cells to EC50 for wild type HIV1 3B harboring reverse transcriptase infected in human MT4 cells. The format is toxicity, cell-based. The note with it: MT4 cells (mock-infected for CC50, HIV-1 infected for EC50). The method in brief: as §1
A short description of series [12]: Selectivity index, ratio of CC50 for human mock-infected MT4 cells to EC50 for HIV1 3B harboring reverse transcriptase Y181C mutant infected in human MT4 cells. The format is toxicity, cell-based. The following applies: MT4 cells (mock-infected for CC50, HIV-1 infected for EC50). A digest of the protocol:
as §1

A short description of series [13]: Selectivity index, ratio of CC50 for human mock-infected MT4 cells to EC50 for HIV1 RES056 harboring reverse transcriptase K103N/Y181C double mutant infected in human MT4 cells. The following applies: MT4 cells (mock-infected for CC50, HIV-1 infected for EC50). The format is toxicity, cell-based. A digest of the protocol:
as §1

A short description of series [14]: Selectivity index, ratio of CC50 for human mock-infected MT4 cells to EC50 for HIV1 3B harboring reverse transcriptase L100I mutant infected in human MT4 cells. The note with it: MT4 cells (mock-infected for CC50, HIV-1 infected for EC50). The format is toxicity, cell-based. The method in brief: as §1
Series [15] deals with Human immunodeficiency virus 1. Description: Antiviral activity against wild type HIV1 3B harboring reverse transcriptase infected in human MT4 cells assessed as protection against virus induced cytotoxicity after 5 days by MTT assay. The note with it: Human immunodeficiency virus 1, 3B, MT4, 120 h. The format is functional, cell-based. A digest of the protocol: as §3
Series [16] can be described thus: Selectivity index, ratio of CC50 for human mock-infected MT4 cells to EC50 for HIV1 3B harboring reverse transcriptase E138K mutant infected in human MT4 cells. The format is toxicity, cell-based. The note with it: MT4 cells (mock-infected for CC50, HIV-1 infected for EC50). A digest of the protocol: as §1
Series [17] has as its system Human immunodeficiency virus 1. Description: Antiviral activity against HIV1 3B harboring reverse transcriptase L100I mutant infected in human MT4 cells assessed as protection against virus induced cytotoxicity after 5 days by MTT assay. The format is functional, cell-based. The note with it: Human immunodeficiency virus 1, 3B, MT4, 120 h. The method in brief:
as §2

The nature of series [18]: Antiviral activity against HIV2 ROD harboring reverse transcriptase infected in human MT4 cells assessed as protection against virus induced cytotoxicity after 5 days by MTT assay. The format is functional, cell-based, Human immunodeficiency virus type 2 (ISOLATE ROD). The note with it: Human immunodeficiency virus 2, MT4, 120 h. A digest of the protocol: as §2
The nature of series [19]: Selectivity index, ratio of CC50 for human mock-infected MT4 cells to EC50 for HIV1 3B harboring reverse transcriptase Y188L mutant infected in human MT4 cells. The format is toxicity, cell-based. The note with it: MT4 cells (mock-infected for CC50, HIV-1 infected for EC50). The method in brief:
as §1

Series [20] deals with Human immunodeficiency virus 1. Nature of the series: Antiviral activity against HIV1 3B harboring reverse transcriptase K103N mutant infected in human MT4 cells assessed as protection against virus induced cytotoxicity after 5 days by MTT assay. The format is functional, cell-based. The following applies: Human immunodeficiency virus 1, 3B, MT4, 120 h. A digest of the protocol:
as §2

Series [21] concerns Human immunodeficiency virus 1. Description: Fold resistance, ratio of IC50 for recombinant HIV1 reverse transcriptase K103N/Y181C double mutant to IC50 for wild type HIV1 reverse transcriptase. A digest of the protocol:
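Ratio of mutant to WT IC50. Recombinant WT and K103N/Y181C RT were assayed with a kit: template plus DIG-dUTP, biotin-dUTP and dTTP, with or without inhibitor, 1 h at 37 °C. Product was captured on streptavidin, detected with anti-DIG-POD and ABTS, and read at 405 nm. IC50 is the concentration inhibiting biotin-dUTP incorporation by 50%.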

In series [22] the target is Human immunodeficiency virus type 1 reverse transcriptase (Human immunodeficiency virus 1, UniProt Q72547, K103N/Y181C). Nature of the series: Inhibition of recombinant HIV1 reverse transcriptase K103N/Y181C double mutant using DIG-dUTP/biotin-dUTP/dTTP assessed as suppression of biotin-dUTP incorporation after 1 hr by ELISA. For orientation: In an ELISA, binding on a coated surface is turned into a signal by an enzyme label.

The nature of series [23]: Inhibition of recombinant wild type HIV1 reverse transcriptase using DIG-dUTP/biotin-dUTP/dTTP assessed as suppression of biotin-dUTP incorporation after 1 hr by ELISA. Further details: species or system Human immunodeficiency virus 1. A digest of the protocol: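 Recombinant WT HIV-1 RT in a Roche colorimetric kit: template plus DIG-dUTP, biotin-dUTP and dTTP, ±inhibitor, 1 h at 37 °C. Product captured on streptavidin plate 1 h at 37 °C, anti-DIG-POD 1 h at 37 °C, ABTS developed at 25 °C, read at OD405. IC50 is the concentration inhibiting biotin-dUTP incorporation by 50%.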

The text below walks through data of ChEMBL document CHEMBL3853327 (J Med Chem, 2016).

A value given as a limit tells only on which side of the number the result lay.

As for `Cc1cc(C#N)cc(C)c1Oc1nc(NC2CCN(Cc3ccc(C(N)=O)cc3)CC2)nc2ccsc12`, the selectivity ratio was 53800 in series [1]; 8860 in [8]; 66900 in series [11]; 18100 in [12]; 1110 in series [13]; 8760 in [14]. Further, the selectivity ratio in [16] amounted to 21300; in series [19] it was 11100. Further, in series [2], the CC50 at 120 h stood at 95400 nM. The “Ratio EC50” value in [3], in [5] and in [10] was 2 in each case. In addition, the EC50 in [4] amounted to 8.6 nM; in series [6], 4.5 nM; in series [7], 5.3 nM; in [9], 10.7 nM; in series [15], 1.4 nM; in series [17], 10.8 nM. Moreover, the EC50 was > 95400 nM in series [18] and 1.8 nM in series [20].
In the case of `Cc1cc(C#N)cc(C)c1Oc1nc(NC2CCN(Cc3ccc(NS(C)(=O)=O)cc3)CC2)nc2ccsc12`, the selectivity ratio was determined as 35700 in [1]; 2120 in [8]; 44200 in [11]; 9890 in series [12]; 261 in series [13]; 5020 in series [14]. Further, the selectivity ratio in series [16] was determined as 9900; in series [19], 8870. Also, in series [2], the CC50 at 120 h stood at 68300 nM. Further, the “Ratio EC50” value in series [3], in [5] and in [10] was 2 each time. In addition, the EC50 in series [4] is 8.2 nM; in series [6], 6.9 nM; in series [7], 6.9 nM; in [9] it was 32.2 nM; in series [15], 1.5 nM; in series [17] it was 13.6 nM. In addition, the EC50 in series [18] was > 68300 nM; in [20], 1.9 nM.
`CNS(=O)(=O)c1ccc(CN2CCC(Nc3nc(Oc4c(C)cc(C#N)cc4C)c4sccc4n3)CC2)cc1`: the selectivity ratio in [1] came to 2880; in series [8], 1090; in series [11] it was 2790; in series [12], 911; in series [13], 136; in series [14], 972. The selectivity ratio in series [16] came out at 665; in [19] it was 647. Also, the CC50 at 120 h in [2] was determined as 4420 nM. Moreover, the “Ratio EC50” value in [3], in series [5] and in series [10] was 2 in each case. Moreover, the EC50 was 6.8 nM in series [4]; 6.6 nM in series [6]; 4.8 nM in series [7]; 4.1 nM in [9]; 1.5 nM in series [15]; 4.5 nM in series [17]. The EC50 in series [18] was > 4420 nM; in series [20] it was 1.5 nM.
Regarding `Cc1cc(C#N)cc(C)c1Oc1nc(NC2CCN(Cc3ccncc3)CC2)nc2ccsc12`, the selectivity ratio in [1] was 2090; in [8], 159; in series [11], 2000; in [12], 483; in [13] it was 32; in series [14], 253. For the same compound, the results for the selectivity ratio in series [16] and in [19] were 489 and 373, respectively. The CC50 at 120 h in [2] amounted to 20600 nM. Besides, the EC50 came to 55.3 nM in series [4]; 42.2 nM in [6]; 42.7 nM in series [7]; 130 nM in [9]; 10.3 nM in [15]; 81.6 nM in [17]. The concentration giving a half-maximal response (EC50) was > 20600 nM in series [18] and 9.9 nM in series [20]. Moreover, the Ratio IC50 in series [21] came to 2.87. Also, the IC50 was found to be 3740 nM in series [22] and 1300 nM in [23].
For the compound `Cc1cc(C#N)cc(C)c1Oc1nc(NC2CCN(Cc3ccc(F)cc3)CC2)nc2ccsc12`, the selectivity ratio in series [1] came to 16200; in [8] it was 198; in series [11], 18700; in [12], 3740; in series [13] it was 131; in [14], 1550. Further, the selectivity ratio in series [16] stood at 4100; in series [19] it was 3140. The CC50 at 120 h in series [2] came to 141000 nM. Also, the EC50 amounted to 44.8 nM in series [4]; 34.4 nM in series [6]; 37.8 nM in series [7]; 712 nM in series [9]; 7.5 nM in series [15]; 90.9 nM in [17]. The EC50 in series [18] was ≥ 141000 nM; in series [20] it was 8.7 nM. Besides, in series [21], the Ratio IC50 is 3.17. Further, the IC50 in [22] was found to be 2570 nM; in [23], 810 nM.

For orientation: CC50 means the concentration giving 50% cytotoxicity. The EC50 is the concentration needed to bring the measured effect to its halfway point. The term IC50 denotes the midpoint of a concentration-inhibition curve.
